From ChEMBL document CHEMBL1629528 (J Med Chem, 2010)
Active and inactive are the calls of the source. No cut-off for these calls is given here.

Assays:
[1] = molecular target: T1, 5-hydroxytryptamine receptor 2C (Homo sapiens, UniProt P28335); assay: Binding affinity to human recombinant 5-HT2C receptor by radioligand displacement assay
T1 sequence (P28335 whole entry): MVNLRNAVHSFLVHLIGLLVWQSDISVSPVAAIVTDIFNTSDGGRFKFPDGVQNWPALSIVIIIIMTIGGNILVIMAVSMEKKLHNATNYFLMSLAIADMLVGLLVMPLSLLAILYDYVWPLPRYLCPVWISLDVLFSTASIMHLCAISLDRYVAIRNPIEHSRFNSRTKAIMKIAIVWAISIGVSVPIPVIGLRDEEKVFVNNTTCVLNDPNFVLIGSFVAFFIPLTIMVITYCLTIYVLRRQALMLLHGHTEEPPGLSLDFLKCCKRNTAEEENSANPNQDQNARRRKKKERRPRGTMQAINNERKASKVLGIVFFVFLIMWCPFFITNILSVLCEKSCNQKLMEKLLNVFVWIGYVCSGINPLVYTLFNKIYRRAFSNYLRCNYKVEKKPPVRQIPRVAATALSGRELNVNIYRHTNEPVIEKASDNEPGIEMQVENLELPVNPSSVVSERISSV

[2] = molecular target: T2, 5-hydroxytryptamine receptor 1A (Homo sapiens) (UniProt P08908); assay: Intrinsic activity at human recombinant 5-HT1A receptor expressed in HEK293 cells by [S35]GTPgammaS binding assay relative to 5-HT; format: functional, cell-based
T2 sequence (whole entry): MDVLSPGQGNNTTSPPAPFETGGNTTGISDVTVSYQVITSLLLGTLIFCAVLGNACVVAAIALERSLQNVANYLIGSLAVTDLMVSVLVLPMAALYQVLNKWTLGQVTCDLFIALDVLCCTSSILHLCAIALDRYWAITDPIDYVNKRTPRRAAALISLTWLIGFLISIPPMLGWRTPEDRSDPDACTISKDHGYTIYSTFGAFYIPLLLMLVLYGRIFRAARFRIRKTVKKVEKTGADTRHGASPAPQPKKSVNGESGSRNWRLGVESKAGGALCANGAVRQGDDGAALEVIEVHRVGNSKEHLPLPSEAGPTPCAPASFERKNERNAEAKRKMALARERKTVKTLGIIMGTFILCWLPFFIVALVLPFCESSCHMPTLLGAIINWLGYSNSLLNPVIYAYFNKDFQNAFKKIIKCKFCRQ
Procedure, shortened: (§1)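 [35S]-GTPγS binding in membranes from 10^6 cells (HEK293 for 5-HT1A; CHO for 5-HT1B, 5-HT1D), preincubated 30 min at 30 °C with compound in 20 mM HEPES pH 7.4, 3 mM MgCl2, 100 mM NaCl, 10 μM GDP, 0.2 mM ascorbate. 100 pM [35S]-GTPγS added, 30 min more at 30 °C; nonspecific with 20 μM GTPγS; filtration and scintillation counting.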

[3] = molecular target: D(3) dopamine receptor (Homo sapiens, UniProt P35462); assay: Binding affinity to human recombinant dopamine D3 receptor by radioligand displacement assay
[4] = molecular target: T3, 5-hydroxytryptamine receptor 1D (Homo sapiens, UniProt P28221); assay: Intrinsic activity at human recombinant 5-HT1D receptor expressed in CHO cells by [S35]GTPgammaS binding assay relative to 5-HT; format: functional, cell-based; procedure, shortened: as §1
[5] = molecular target: D(2) dopamine receptor (Homo sapiens, UniProt P14416); assay: Binding affinity to human recombinant dopamine D2 receptor by radioligand displacement assay
[6] = molecular target: 5-hydroxytryptamine receptor 2B (Homo sapiens, UniProt P41595); assay: Binding affinity to human recombinant 5-HT2B receptor by radioligand displacement assay
[7] = molecular target: 5-hydroxytryptamine receptor 7 (Homo sapiens, UniProt P34969); assay: Binding affinity to human recombinant 5-HT7 receptor by radioligand displacement assay
[8] = molecular target: T4, 5-hydroxytryptamine receptor 1B (Homo sapiens, UniProt P28222); assay: Intrinsic activity at human recombinant 5-HT1B receptor expressed in CHO cells by [S35]GTPgammaS binding assay relative to 5-HT; format: functional, cell-based; procedure, shortened: as §1
[9] = molecular target: 5-hydroxytryptamine receptor 2A (Homo sapiens, UniProt P28223); assay: Binding affinity to human recombinant 5-HT2A receptor by radioligand displacement assay
[10] = molecular target: Voltage-gated inwardly rectifying potassium channel KCNH2 (Homo sapiens, UniProt Q12809); assay: Displacement of [3H]dofetilide from human ERG by SPA
[11] = molecular target: Sodium-dependent serotonin transporter (Rattus norvegicus, UniProt P31652); assay: Inhibition of [3H]5-HT uptake at SERT in rat cortical synaptosomes; format: subcellular, Brain
[12] = molecular target: T5, 5-hydroxytryptamine receptor 1A (Homo sapiens, UniProt P08908); assay: Displacement of [3H]WAY100635 from human recombinant 5-HT1A receptor expressed in CHO cells; format: cell-based
T5 sequence (P08908 whole entry): T2 sequence (whole entry)

[13] = molecular target: 5-hydroxytryptamine receptor 6 (Homo sapiens, UniProt P50406); assay: Binding affinity to human recombinant 5-HT6 receptor by radioligand displacement assay
[14] = molecular target: T4, 5-hydroxytryptamine receptor 1B; assay: Displacement of [3H]5-HT from human recombinant 5-HT1B receptor expressed in CHO cells; format: cell-based
[15] = molecular target: T3, 5-hydroxytryptamine receptor 1D; assay: Displacement of [3H]5-HT from human recombinant 5-HT1D receptor expressed in CHO cells; format: cell-based
[16] = test system: Rattus norvegicus; assay: Inhibition of 8-OH-DPAT-induced hyperlocomotory activity in Sprague-Dawley rat administered orally 60 mins before 8-OH-DPATchallenge; format: functional; conditions: for ED50: po
Procedure, shortened: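 Male Sprague-Dawley rats (250–350 g) dosed orally (5 mL/kg) at 0.03, 0.1 or 0.3 mg/kg or vehicle, 60 min before sc 8-OH-DPAT 0.2 mg/kg (2 mL/kg). Total distance travelled recorded by infrared sensors over 30 min immediately after; 8–9 rats per group.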

[17] = Clearance in cynomolgus monkey at 1 mg/kg, iv; conditions: in vivo
[18] = Half life in cynomolgus monkey at 1 mg/kg, iv; conditions: in vivo
[19] = Half life in Sprague-Dawley rat at 0.5 mg/kg, iv after 24 hrs; format: ADME, organism-based; design: dose 0.5 mg/kg, route intravenous; conditions: in vivo
Procedure, shortened: (§2)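 Male Sprague-Dawley rats given 0.5 mg/kg iv (2 mL/kg, 2.5% DMSO in glucosate solution), n=3, cassette dosing; blood collected at intervals up to 24 h, protein precipitation and LC-MS/MS quantification.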

[20] = in vivo; conditions: cynomolgus monkey, plasma, po, 10 mg/kg
[21] = Cmax in Sprague-Dawley rat at 1 mg/kg, po after 24 hrs; format: ADME, organism-based; design: dose 1 mg/kg, route oral; conditions: in vivo
Procedure, shortened: (§3)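 Male Sprague-Dawley rats dosed po at 1 mg/kg (10 mL/kg, 1% DMSO in aqueous 0.5% methocel), n=3, as a cassette with other compounds; blood sampled at intervals up to 24 h and analysed by protein precipitation then LC-MS/MS.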

[22] = in vivo; conditions: dog, plasma, po, 10 mg/kg
[23] = Solubility of the compound in simulated gastric fluid at pH 1.2 at 25 degC; format: physicochemical
[24] = in vivo; conditions: dog, po, 10 mg/kg
[25] = in vivo; conditions: cynomolgus monkey, po, 10 mg/kg
[26] = Ratio of drug level in brain to blood in Sprague-Dawley rat after 1 hr; format: ADME, tissue-based; conditions: read-out: BBR
Procedure, shortened: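 Male Sprague-Dawley rats dosed iv at 0.5 mg/kg (2.5% DMSO in glucosate), n=3, as a cassette. At 1 h, CO2 anaesthesia, blood taken by heart puncture and brain removed. Both matrices analysed by protein precipitation and LC-MS/MS.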

[27] = in vivo; conditions: cynomolgus monkey, po, 10 mg/kg; remark: listed apart in the source
[28] = Oral bioavailability in Sprague-Dawley rat at 1 mg/kg, po after 24 hrs; format: ADME, organism-based; conditions: in vivo; procedure, shortened: as §3
[29] = Solubility of the compound in fed state simulated intestinal fluid at pH 5.5 at 25 degC; format: physicochemical
Procedure, shortened: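 Solubility determined at 25 °C in fed state simulated intestinal fluid at pH 5.5.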

[30] = in vivo; conditions: dog, po, 1 mg/kg
[31] = Clearance in Sprague-Dawley rat at 0.5 mg/kg, iv after 24 hrs; format: ADME, organism-based; design: dose 0.5 mg/kg, route intravenous; conditions: in vivo; procedure, shortened: as §2
[32] = Half life in dog at 0.5 mg/kg, iv; conditions: in vivo
[33] = Clearance in dog at 0.5 mg/kg, iv; conditions: in vivo
[34] = AUC (0 to infinity) in Sprague-Dawley rat at 1 mg/kg, po after 24 hrs; format: ADME, organism-based; design: time infinity, dose 1 mg/kg, route oral; conditions: plasma; procedure, shortened: as §3
[35] = Solubility of the compound in water; format: physicochemical
Procedure, shortened: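 Measured on the dihydrochloride salt form, dissolved in water.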

[36] = molecular target: T3, 5-hydroxytryptamine receptor 1D; assay: Inverse agonist activity at human recombinant 5-HT1D receptor expressed in CHO cells by [S35]GTPgammaS binding assay; format: functional, cell-based; procedure, shortened: as §1
[37] = molecular target: T4, 5-hydroxytryptamine receptor 1B; assay: Inverse agonist activity at human recombinant 5-HT1B receptor expressed in CHO cells by [S35]GTPgammaS binding assay; format: functional, cell-based; procedure, shortened: as §1
[38] = molecular target: T2, 5-hydroxytryptamine receptor 1A (Homo sapiens); assay: Inverse agonist activity at human recombinant 5-HT1A receptor expressed in HEK293 cells by [S35]GTPgammaS binding assay; format: functional, cell-based; procedure, shortened: as §1

T3 sequence (P28221 whole entry): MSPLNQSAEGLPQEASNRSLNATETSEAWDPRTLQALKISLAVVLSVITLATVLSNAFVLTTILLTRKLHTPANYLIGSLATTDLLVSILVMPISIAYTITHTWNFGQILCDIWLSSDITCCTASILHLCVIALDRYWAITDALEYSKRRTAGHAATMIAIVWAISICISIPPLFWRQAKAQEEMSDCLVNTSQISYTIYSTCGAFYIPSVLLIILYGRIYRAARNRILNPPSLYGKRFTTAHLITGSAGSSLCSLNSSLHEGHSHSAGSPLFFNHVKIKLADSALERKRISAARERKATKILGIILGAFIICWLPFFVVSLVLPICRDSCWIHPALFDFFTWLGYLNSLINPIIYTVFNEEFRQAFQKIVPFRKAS
T4 sequence (P28222 whole entry): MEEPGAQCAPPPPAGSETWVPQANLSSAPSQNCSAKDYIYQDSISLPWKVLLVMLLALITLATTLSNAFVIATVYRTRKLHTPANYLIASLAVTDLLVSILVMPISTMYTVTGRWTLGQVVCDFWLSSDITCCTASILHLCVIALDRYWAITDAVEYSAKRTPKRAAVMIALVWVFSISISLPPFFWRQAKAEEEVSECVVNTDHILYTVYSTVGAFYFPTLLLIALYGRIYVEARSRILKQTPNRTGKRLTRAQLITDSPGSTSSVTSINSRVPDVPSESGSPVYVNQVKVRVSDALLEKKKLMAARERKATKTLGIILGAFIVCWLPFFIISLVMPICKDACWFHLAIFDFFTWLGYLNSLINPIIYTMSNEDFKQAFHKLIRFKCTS
Chain of Sodium-dependent serotonin transporter (P31652 whole entry): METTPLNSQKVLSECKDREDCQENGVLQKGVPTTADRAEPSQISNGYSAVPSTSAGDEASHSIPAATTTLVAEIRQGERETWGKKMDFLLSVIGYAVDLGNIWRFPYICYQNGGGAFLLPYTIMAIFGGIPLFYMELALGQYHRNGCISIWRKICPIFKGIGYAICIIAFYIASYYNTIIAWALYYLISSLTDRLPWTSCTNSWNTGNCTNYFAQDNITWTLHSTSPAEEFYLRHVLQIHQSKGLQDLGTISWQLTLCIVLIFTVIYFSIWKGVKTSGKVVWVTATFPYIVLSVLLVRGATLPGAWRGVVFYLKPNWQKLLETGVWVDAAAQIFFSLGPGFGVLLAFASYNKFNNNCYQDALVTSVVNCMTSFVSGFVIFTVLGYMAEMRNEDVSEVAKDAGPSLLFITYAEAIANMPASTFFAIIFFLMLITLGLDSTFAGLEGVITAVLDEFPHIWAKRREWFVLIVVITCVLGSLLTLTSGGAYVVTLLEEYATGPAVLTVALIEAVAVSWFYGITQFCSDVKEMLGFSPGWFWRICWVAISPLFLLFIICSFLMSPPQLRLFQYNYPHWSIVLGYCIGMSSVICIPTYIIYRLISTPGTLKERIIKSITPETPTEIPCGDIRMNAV
Chain of 5-hydroxytryptamine receptor 2B (P41595 whole entry): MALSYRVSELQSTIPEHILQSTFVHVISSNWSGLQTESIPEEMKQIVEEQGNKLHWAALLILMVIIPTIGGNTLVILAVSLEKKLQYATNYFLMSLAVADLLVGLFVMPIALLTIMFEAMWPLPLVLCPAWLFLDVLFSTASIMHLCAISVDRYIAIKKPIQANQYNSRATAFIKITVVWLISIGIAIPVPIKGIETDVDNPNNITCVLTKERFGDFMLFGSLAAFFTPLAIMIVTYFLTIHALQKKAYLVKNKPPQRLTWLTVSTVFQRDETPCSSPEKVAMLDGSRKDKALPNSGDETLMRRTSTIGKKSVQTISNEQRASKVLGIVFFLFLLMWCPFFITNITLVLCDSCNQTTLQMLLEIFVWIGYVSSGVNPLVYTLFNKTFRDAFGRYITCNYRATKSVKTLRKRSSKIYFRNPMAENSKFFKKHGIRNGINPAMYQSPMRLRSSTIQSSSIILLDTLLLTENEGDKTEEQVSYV
Chain of D(3) dopamine receptor (P35462 whole entry): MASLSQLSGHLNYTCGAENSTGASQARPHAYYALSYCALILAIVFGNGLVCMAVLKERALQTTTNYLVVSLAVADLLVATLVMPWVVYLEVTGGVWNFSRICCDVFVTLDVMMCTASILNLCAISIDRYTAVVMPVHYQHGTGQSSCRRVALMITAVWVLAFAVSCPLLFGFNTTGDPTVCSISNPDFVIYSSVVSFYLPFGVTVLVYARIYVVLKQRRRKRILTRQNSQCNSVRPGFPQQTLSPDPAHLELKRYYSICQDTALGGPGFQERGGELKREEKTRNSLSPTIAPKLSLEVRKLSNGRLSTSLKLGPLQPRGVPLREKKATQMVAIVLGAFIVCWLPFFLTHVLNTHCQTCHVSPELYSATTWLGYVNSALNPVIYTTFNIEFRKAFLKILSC
Chain of 5-hydroxytryptamine receptor 2A (P28223 whole entry): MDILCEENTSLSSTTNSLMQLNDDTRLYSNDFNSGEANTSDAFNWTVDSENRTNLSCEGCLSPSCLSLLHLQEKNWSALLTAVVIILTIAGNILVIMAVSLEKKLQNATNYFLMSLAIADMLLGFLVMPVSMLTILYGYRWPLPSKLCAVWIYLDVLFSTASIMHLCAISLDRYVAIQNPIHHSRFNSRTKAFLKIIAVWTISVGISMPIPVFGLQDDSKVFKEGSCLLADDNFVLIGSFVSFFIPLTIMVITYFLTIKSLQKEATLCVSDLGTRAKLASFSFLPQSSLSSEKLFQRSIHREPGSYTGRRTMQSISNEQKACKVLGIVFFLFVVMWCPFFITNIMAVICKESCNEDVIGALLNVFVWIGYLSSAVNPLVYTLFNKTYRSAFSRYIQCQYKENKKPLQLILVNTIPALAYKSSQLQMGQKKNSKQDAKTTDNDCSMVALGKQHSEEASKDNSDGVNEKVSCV
Chain of 5-hydroxytryptamine receptor 7 (P34969 whole entry): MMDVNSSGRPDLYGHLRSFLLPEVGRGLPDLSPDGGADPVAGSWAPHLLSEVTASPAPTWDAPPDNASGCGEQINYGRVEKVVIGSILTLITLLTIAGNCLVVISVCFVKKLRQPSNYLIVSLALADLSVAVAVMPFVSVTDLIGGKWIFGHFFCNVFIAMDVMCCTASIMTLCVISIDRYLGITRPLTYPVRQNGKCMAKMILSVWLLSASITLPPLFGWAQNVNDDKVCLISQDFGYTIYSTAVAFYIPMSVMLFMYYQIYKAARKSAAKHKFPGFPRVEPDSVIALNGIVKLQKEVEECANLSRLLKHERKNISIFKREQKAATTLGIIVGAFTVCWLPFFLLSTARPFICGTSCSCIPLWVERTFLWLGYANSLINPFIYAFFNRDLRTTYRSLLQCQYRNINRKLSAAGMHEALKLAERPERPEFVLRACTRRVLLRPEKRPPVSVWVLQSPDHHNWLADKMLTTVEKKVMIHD
Chain of 5-hydroxytryptamine receptor 6 (P50406 whole entry): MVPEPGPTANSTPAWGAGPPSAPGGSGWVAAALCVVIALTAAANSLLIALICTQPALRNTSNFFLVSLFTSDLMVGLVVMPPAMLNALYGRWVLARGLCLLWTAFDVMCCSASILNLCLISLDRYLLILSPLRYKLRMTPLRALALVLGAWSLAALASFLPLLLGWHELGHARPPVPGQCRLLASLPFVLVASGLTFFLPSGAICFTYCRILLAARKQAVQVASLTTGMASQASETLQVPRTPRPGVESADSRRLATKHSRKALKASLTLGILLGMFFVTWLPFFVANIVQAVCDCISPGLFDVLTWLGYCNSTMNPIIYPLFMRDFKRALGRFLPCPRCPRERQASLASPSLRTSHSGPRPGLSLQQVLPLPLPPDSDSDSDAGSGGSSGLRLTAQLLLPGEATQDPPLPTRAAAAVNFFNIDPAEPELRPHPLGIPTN
Chain of Voltage-gated inwardly rectifying potassium channel KCNH2 (Q12809 whole entry): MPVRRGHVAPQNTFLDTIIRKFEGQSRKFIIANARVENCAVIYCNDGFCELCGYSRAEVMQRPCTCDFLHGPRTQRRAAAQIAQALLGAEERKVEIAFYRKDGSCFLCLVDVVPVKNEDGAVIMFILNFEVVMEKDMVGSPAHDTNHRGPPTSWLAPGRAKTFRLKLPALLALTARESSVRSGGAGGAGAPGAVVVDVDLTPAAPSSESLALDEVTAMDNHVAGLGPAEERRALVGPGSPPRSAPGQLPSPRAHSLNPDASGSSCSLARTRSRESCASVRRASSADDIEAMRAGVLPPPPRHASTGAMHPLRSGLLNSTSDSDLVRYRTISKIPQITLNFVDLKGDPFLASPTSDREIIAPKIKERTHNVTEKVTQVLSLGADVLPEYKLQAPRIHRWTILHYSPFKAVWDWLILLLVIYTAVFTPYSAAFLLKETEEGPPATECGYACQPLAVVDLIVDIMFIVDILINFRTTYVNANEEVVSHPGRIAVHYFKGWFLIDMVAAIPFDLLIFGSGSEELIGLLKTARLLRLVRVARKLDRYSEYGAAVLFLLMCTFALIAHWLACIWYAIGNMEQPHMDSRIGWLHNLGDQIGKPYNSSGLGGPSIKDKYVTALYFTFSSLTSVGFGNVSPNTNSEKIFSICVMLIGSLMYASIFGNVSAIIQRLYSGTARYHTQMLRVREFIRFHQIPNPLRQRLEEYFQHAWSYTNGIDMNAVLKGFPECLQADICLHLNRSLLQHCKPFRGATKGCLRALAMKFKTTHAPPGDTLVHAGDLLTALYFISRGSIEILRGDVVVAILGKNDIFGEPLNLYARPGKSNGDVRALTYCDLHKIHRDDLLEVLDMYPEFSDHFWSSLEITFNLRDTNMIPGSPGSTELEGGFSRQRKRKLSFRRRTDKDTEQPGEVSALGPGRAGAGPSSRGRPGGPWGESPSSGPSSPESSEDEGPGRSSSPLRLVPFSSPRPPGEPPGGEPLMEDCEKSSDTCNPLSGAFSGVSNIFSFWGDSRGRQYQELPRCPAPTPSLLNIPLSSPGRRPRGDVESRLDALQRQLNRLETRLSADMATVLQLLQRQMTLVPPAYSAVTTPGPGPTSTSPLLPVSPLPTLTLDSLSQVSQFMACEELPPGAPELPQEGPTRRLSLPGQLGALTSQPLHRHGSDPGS

Ki [1] [µM] | Intrinsic activity [2] | Ki [3] [µM] | Ki [5] [µM] | Ki [6] [µM] | Ki [7] [µM] | Intrinsic activity [8] | Ki [9] [µM] | Ki [11] [µM] | Ki [12] [µM] | Ki [13] [µM] | Ki [14] [µM] | Ki [15] [µM] | half-life [19] [h] | Cmax [21] [µg/mL] | solubility [23] [mg/mL] | Kp at 1 h [26] | bioavailability [28] [%] | Compound | Ki [10] [µM] | ED50 [16] [mg/kg] | further results
> 10 | 0 | 0.0316 | 0.0794 | > 6.31 | 0.0794 | 0 | > 6.31 | 2 | 0.00398 | 0.316 | 0.00316 | 0.000316 |  |  |  |  |  | Cc1ccc2c(N3CCN(CCc4cccc(NC(=O)Nc5ccccc5)c4)CC3)cccc2n1 | 0.316 |  | Intrinsic activity [4]: 0
0.794 |  | 0.1 | 0.398 | 0.126 | 0.0794 |  | 0.0794 | 2 | 0.001 | > 1 | 0.00251 | 0.000316 |  |  |  |  |  | Cc1ccc2c(N3CCN(CCc4cccc(NC(=O)c5ccccc5)c4)CC3)cccc2n1 | 0.0501 |  | Activity [37]: Active; Activity [38]: Active; Activity [36]: Active

The next lines start with the molecule.

Compound | Ki [1] [µM] | Intrinsic activity [2] | Ki [3] [µM] | Ki [5] [µM] | Ki [6] [µM] | Ki [7] [µM] | Intrinsic activity [8] | Ki [9] [µM] | Ki [11] [µM] | Ki [12] [µM] | Ki [13] [µM] | Ki [14] [µM] | Ki [15] [µM] | half-life [19] [h] | Cmax [21] [µg/mL] | solubility [23] [mg/mL] | Kp at 1 h [26] | bioavailability [28] [%] | Ki [10] [µM] | ED50 [16] [mg/kg] | further results
Cc1ccc2c(N3CCN(CCc4cccc(N5CCNC5=O)c4)CC3)cccc2n1.Cl.Cl |  |  |  |  |  |  |  |  |  |  |  |  |  | 3.2 | 0.122 | > 10 | 0.5 | 58 |  | 0.03 | clearance [17]: 1.5 L/h/kg; half-life [18]: 5.3 h; AUC(0-inf) [20]: 4.22 µg·h/mL; AUC(0-inf) [22]: 2.55 µg·h/mL; Cmax [24]: 1.3 µg/mL; Cmax [25]: 1.39 µg/mL; bioavailability [27]: 63%; solubility [29]: 0.5 mg/mL; bioavailability [30]: 6%; clearance [31]: 0.66 L/h/kg; half-life [32]: 0.8 h; clearance [33]: 3.6 L/h/kg; AUC(0-inf) [34]: 0.889 µg·h/mL; solubility [35]: > 10 mg/mL
Cc1ccc2c(N3CCN(CCc4cccc(NS(C)(=O)=O)c4)CC3)cccc2n1.Cl.Cl |  |  |  |  |  |  |  |  |  |  |  |  |  | 3.9 | 0.243 | > 10 | 0.5 | 56 |  | 1 | solubility [29]: 0.6 mg/mL; clearance [31]: 0.42 L/h/kg; AUC(0-inf) [34]: 1.45 µg·h/mL; solubility [35]: > 10 mg/mL
CC(=O)Nc1cccc(CCN2CCN(c3cccc4nc(C)ccc34)CC2)c1 |  | 0 |  |  |  |  | 0 |  |  |  |  |  |  |  |  |  |  |  |  |  | inhibition [16]: Dose-dependent effect; Activity [36]: Active
